From ChEMBL document CHEMBL1955846, “Aminopyrimidinone cdc7 kinase inhibitors” (Bioorg Med Chem Lett, 2012)

Legend:
[1] = target: T1, CDC7/DBF4 (Cell division cycle 7-related protein kinase/Activator of S phase kinase) (Homo sapiens, UniProt O00311); experiment: Inhibition of human CDC7/DBF4 expressed using baculovirus expression system assessed as [33P]gamma-ATP incorporation into substrate after 60 mins by gamma counting
HCT-116 = experiment: Cytotoxicity against human HCT116 cells after 3 days by CellTitre Glo assay; assay type: functional, cell-based; conditions: HCT-116, 72 h
Summary of the method: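 HCT-116 cells seeded at 3000 cells per well and held 24 h at 37 °C. Next day, treated with serial dilutions of inhibitor. After 3 days, an equal volume of Cell Titer GLO was added and luminescence read. EC50 derived from the viability readout.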

[2] = target: T1, CDC7/DBF4 (Cell division cycle 7-related protein kinase/Activator of S phase kinase); experiment: Inhibition of CDC7/DBF4-mediated MCM2 phosphorylation in human HCT116 cells after 6 hrs by spectrophotometric analysis; assay type: cell-based, HCT-116

T1 sequence (Q9UBU7 whole entry): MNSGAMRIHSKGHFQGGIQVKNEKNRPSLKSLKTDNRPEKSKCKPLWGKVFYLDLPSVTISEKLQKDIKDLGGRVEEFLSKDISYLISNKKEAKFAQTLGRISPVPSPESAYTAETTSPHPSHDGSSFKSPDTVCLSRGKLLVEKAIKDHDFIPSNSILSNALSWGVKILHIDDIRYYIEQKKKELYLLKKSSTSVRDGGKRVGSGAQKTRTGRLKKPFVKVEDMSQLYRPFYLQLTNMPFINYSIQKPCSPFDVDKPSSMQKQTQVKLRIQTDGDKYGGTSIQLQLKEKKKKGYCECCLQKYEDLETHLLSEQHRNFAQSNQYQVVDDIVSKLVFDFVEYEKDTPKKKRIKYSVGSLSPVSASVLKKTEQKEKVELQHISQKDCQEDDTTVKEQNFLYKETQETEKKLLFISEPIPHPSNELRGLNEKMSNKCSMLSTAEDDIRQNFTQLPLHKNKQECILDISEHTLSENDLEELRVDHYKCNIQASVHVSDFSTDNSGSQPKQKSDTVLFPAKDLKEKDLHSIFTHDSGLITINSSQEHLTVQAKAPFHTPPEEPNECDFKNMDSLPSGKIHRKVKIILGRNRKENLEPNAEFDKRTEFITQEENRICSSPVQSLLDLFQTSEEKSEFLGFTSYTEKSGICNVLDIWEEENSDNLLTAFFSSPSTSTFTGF
T1 sequence (O00311 whole entry): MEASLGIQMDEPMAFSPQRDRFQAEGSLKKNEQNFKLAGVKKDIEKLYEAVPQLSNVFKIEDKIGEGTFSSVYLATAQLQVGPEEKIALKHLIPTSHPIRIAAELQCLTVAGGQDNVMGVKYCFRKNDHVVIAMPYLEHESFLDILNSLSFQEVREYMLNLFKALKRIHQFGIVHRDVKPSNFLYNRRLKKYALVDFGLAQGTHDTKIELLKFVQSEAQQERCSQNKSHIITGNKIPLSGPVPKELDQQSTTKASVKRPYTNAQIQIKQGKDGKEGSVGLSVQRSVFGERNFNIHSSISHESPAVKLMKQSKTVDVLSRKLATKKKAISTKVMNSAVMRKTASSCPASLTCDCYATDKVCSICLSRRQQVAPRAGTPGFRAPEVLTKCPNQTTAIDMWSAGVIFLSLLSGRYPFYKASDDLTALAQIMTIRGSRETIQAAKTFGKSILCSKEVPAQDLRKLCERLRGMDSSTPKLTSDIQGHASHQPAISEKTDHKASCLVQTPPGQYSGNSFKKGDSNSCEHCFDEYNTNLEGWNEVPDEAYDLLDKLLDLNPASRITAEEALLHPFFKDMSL

Row | Structure (SMILES) | Ki [1] | EC50 (HCT-116) | EC50 [2]
1 | O=c1cc(-c2ccccc2)nc(NC2CCCCC2)[nH]1 | 230 nM | – | –
2 | O=c1cc(-c2cccnc2)nc(NC2CCCCC2)[nH]1 | > 1200 nM | – | –
3 | Nc1nccc(-c2cc(=O)[nH]c(NC3CCCCC3)n2)n1 | 5 nM | – | –
4 | O=c1cc(-c2cn[nH]c2)nc(NC2CCCCC2)[nH]1 | 15 nM | – | –
5 | O=c1cc(-c2ccc3[nH]ncc3c2)nc(NC2CCCCC2)[nH]1 | 0.5 nM | – | –
6 | O=c1cc(-c2c[nH]c3ncccc23)nc(NC2CCCCC2)[nH]1 | < 0.07 nM | 103 nM | 60 nM
7 | O=c1nc(-c2c[nH]c3ncccc23)nc(NC2CCCCC2)[nH]1 | 0.3 nM | – | –
8 | O=c1nc(-c2c[nH]c3ncccc23)cc(NC2CCCCC2)[nH]1 | 1.4 nM | – | –
9 | O=c1cc(-c2c[nH]c3ncccc23)cc(NC2CCCCC2)[nH]1 | 0.5 nM | – | –
10 | O=c1cc(NC2CCCCC2)cc(-c2c[nH]c3ncccc23)[nH]1 | 1.1 nM | – | –
11 | Oc1cc(NC2CCCCC2)nc(-c2c[nH]c3ncccc23)c1 | 5.4 nM | – | –
12 | CN(c1nc(-c2c[nH]c3ncccc23)cc(=O)[nH]1)C1CCCCC1 | 0.09 nM | 106 nM | 15 nM
13 | O=c1cc(-c2c[nH]c3ncccc23)nc(Nc2ccccc2)[nH]1 | 0.12 nM | 443 nM | 143 nM
14 | O=c1cc(-c2c[nH]c3ncccc23)nc(NCc2ccccc2)[nH]1 | < 0.07 nM | 122 nM | 180 nM
15 | COCCN(CCOC)c1nc(-c2c[nH]c3ncccc23)cc(=O)[nH]1 | 0.18 nM | 2210 nM | 60 nM
16 | O=c1cc(-c2c[nH]c3ncccc23)nc(N2CCOCC2)[nH]1 | 0.18 nM | 450 nM | 300 nM
17 | O=c1cc(-c2c[nH]c3ncccc23)nc(NC2CCOCC2)[nH]1 | 0.14 nM | 2460 nM | 300 nM
18 | CN1CCC(Nc2nc(-c3c[nH]c4ncccc34)cc(=O)[nH]2)CC1 | 0.11 nM | 7370 nM | 2610 nM
19 | O=c1cc(-c2c[nH]c3ncccc23)nc(-c2ccccc2)[nH]1 | 0.25 nM | 830 nM | 410 nM
20 | O=c1cc(-c2c[nH]c3ncccc23)nc(N2CCC(O)CC2)[nH]1 | 0.2 nM | 6190 nM | 1780 nM
21 | COC1CCN(c2nc(-c3c[nH]c4ncccc34)cc(=O)[nH]2)CC1 | 0.2 nM | 520 nM | 300 nM
22 | O=c1cc(-c2c[nH]c3ncccc23)nc(NC(c2ccccc2)c2ccccc2)[nH]1 | 328 nM | – | –
